Results of several laboratories.
Protocols differ between the studies behind these lines.
PFF0160c: Dihydroorotate dehydrogenase (quinone), mitochondrial (PFF0160c, Plasmodium falciparum, UniProt Q08210)
PROC: Vitamin K-dependent protein C (PROC, Homo sapiens, UniProt P04070)
PFF0160c E182D: Dihydroorotate dehydrogenase (quinone), mitochondrial (PFF0160c, Plasmodium falciparum, UniProt Q08210, E182D)

The IC50 of `Cc1nc(NC2CCc3ccc(Cl)cc3C2)c2c(C)noc2n1` (stereo not shown) is reported as 0.017 µM (PFF0160c; enzyme activity, inhibitor, absorbance).
For `CCOC(=O)c1ccc(OC(=O)CCCCCN=C(N)N)cc1`, the IC50 was 1.4 µM (PROC; enzyme activity, inhibitor).
With `Cc1c(C(=O)NC(C)c2nc[nH]n2)[nH]c(Cl)c1Cc1ccc(C(F)(F)F)nc1` (stereo not shown) the IC50 was over 100 µM (PFF0160c; enzyme activity, inhibitor, absorbance).
With `O=S(=O)(O)c1nc2ccccc2[nH]1` the IC50 was 128 µM (racE (Bacillus subtilis, UniProt P94556); enzyme activity, inhibitor, absorbance).
`CCc1nc2nc(C)cc(Nc3ccc(F)c(Cl)c3)n2n1` has an IC50 of over 10 µM (PFF0160c E182D; enzyme activity, inhibitor, absorbance).
For `Cc1c(C2(c3ccc(C(F)(F)F)cc3F)CC2)c[nH]c1C(=O)NC(C)c1nc[nH]n1` (stereo not shown), the IC50 was over 100 µM (PFF0160c; enzyme activity, inhibitor, absorbance).
With `CCNC(=O)c1ccc(-n2nc(C)cc2-c2ccccc2)cc1` the IC50 was 0.74 µM (PFF0160c; enzyme activity, inhibitor, absorbance).
The IC50 of `Cc1c(Cc2ccc(C(F)(F)F)cc2F)c[nH]c1C(=O)NC(C)c1nc[nH]n1` (stereo not shown) is reported as 0.35 µM (PFF0160c; enzyme activity, inhibitor, absorbance).
`Cc1cc(Nc2ccc3c(c2)CCC3)n2ncnc2n1` gave an IC50 of over 10 µM (PFF0160c E182D; enzyme activity, inhibitor, absorbance).
With `Cc1nc(Nc2ccc(C(F)(F)F)cc2)c2c(C)noc2n1` the IC50 was 0.068 µM (PFF0160c; enzyme activity, inhibitor, absorbance).
With `COCC(C)n1c(SCC(=O)Nc2cc(C(F)(F)F)ccc2Cl)nc2ccccc2c1=O` (stereo not shown) the IC50 was 0.626 µM (PFF0160c; enzyme activity, inhibitor, absorbance).
For `CCOC(=O)c1[nH]cc(Cc2cccc3ncoc23)c1C`, the IC50 was 0.1 µM (PFF0160c; enzyme activity, inhibitor, absorbance).
`Cc1nc(NC2CCc3ccc(Br)cc3C2)c2c(C)noc2n1` (stereo not shown) has an IC50 of 0.022 µM (PFF0160c; enzyme activity, inhibitor, absorbance).
`CCc1ccccc1N=C1c2c(cccc2[N+](=O)[O-])C(=O)C1C(C)=O` (stereo not shown) has an IC50 of 0.384 µM (PFF0160c E182D; enzyme activity, inhibitor, absorbance).
`Cc1ccc(O)c([C@H](CCN(C(C)C)C(C)C)c2ccccc2)c1` gave an IC50 of 6.71 µM (Kappa-type opioid receptor (OPRK1, Homo sapiens, UniProt P41145); ligand displacement, radioligand).
`Cc1c(C2(c3ccc(C(F)F)nc3)CC2)c[nH]c1C(=O)NC(C)c1nc[nH]n1` (stereo not shown) gave an IC50 of over 30 µM (PFF0160c; enzyme activity, inhibitor, absorbance).
With `CC(C)C[C@@H]1C(=O)N[C@H]([C@@H](C)O)C(=O)N[C@H](C)[C@@H](C)C(=O)O[C@@H](Cc2ccccc2)C(=O)N(C)[C@@H](C(C)C)C(=O)N2CCC[C@H]2C(=O)N(C)[C@H](Cc2ccccc2)C2=N[C@@H](CS2)C(=O)N[C@H](C)C2=N[C@@H](CS2)C(=O)N1C` the IC50 was 66.6 µM (PROC; enzyme activity, inhibitor).
With `CCc1nc2nc(C)cc(Nc3ccc4c(c3)OCCO4)n2n1` the IC50 was 0.492 µM (PFF0160c; enzyme activity, inhibitor, absorbance).
`Cc1nc(NC2Cc3cc(F)c(F)cc3C2)c2c(C(F)(F)F)noc2n1` gave an IC50 of 0.022 µM (PFF0160c; enzyme activity, inhibitor, absorbance).
